ChEMBL document CHEMBL3407388, “Synthesis, anticancer activity and molecular docking studies on a series of heterocyclic trans-cyanocombretastatin analogues as antitubulin agents” (2015)

How the values were obtained:
[1] = tested on: MV4-11; test: Anti-leukemic activity against human MV4-11 cells assessed as cell dead after 24 to 48 hrs by annexin V-FITC/7-AAD staining-based flow cytometric analysis; assay type: functional; settings: for CC50: read-out: LD50 (the source's name)
How it was run: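 MV4-11 cells grown in IMDM with 10% FBS, penicillin and streptomycin, seeded at 5 × 10^5/ml and treated. At 24 and 48 h they were stained with annexin V-FITC plus 1 μg/ml 7-AAD. Percent dead cells (annexin V+) was read by flow cytometry and expressed relative to the DMSO vehicle control.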

[2] = (§1) Cytotoxicity against human HL60 cells assessed as apoptotic/dead cells after 24 to 48 hrs by annexin V-FITC/7-AAD staining-based flow cytometric analysis; assay type: functional; settings: HL-60, read-out: LD50 (the source's name)
[3] = tested on: HL-60; test: as §1; assay type: functional
[4] = tested on: K562; test: Cytotoxicity against human K562 cells assessed as apoptotic/dead cells after 24 to 48 hrs by annexin V-FITC/7-AAD staining-based flow cytometric analysis; assay type: functional
[5] = tested on: Kasumi 1; test: Cytotoxicity against human Kasumi-1 cells assessed as apoptotic/dead cells after 24 to 48 hrs by annexin V-FITC/7-AAD staining-based flow cytometric analysis; assay type: functional
[6] = (§2) Cytotoxicity against human Kasumi-4 cells assessed as apoptotic/dead cells after 24 to 48 hrs by annexin V-FITC/7-AAD staining-based flow cytometric analysis; assay type: functional; settings: read-out: LD50 (the source's name)
[7] = tested on: Kasumi-4; test: as §2; assay type: functional
[8] = (§3) Cytotoxicity against human KCL22 cells assessed as apoptotic/dead cells after 24 to 48 hrs by annexin V-FITC/7-AAD staining-based flow cytometric analysis; assay type: functional; settings: KCL-22, read-out: LD50 (the source's name)
[9] = tested on: KCL-22; test: as §3; assay type: functional
[10] = (§4) Cytotoxicity against human KG1 cells assessed as apoptotic/dead cells after 24 to 48 hrs by annexin V-FITC/7-AAD staining-based flow cytometric analysis; assay type: functional; settings: KG-1, read-out: LD50 (the source's name)
[11] = tested on: KG-1; test: as §4; assay type: functional
[12] = (§5) Cytotoxicity against human MLL-ENL cells assessed as apoptotic/dead cells after 24 to 48 hrs by annexin V-FITC/7-AAD staining-based flow cytometric analysis; assay type: functional; settings: read-out: LD50 (the source's name)
[13] = species on record: Homo sapiens; test: as §5; assay type: functional
[14] = tested on: MOLM-13; test: Cytotoxicity against human MOLM13 cells assessed as apoptotic/dead cells after 24 to 48 hrs by annexin V-FITC/7-AAD staining-based flow cytometric analysis; assay type: functional
[15] = (§6) Cytotoxicity against human TF1 cells assessed as apoptotic/dead cells after 24 to 48 hrs by annexin V-FITC/7-AAD staining-based flow cytometric analysis; assay type: functional; settings: TF-1, read-out: LD50 (the source's name)
[16] = tested on: TF-1; test: as §6; assay type: functional
[17] = tested on: THP-1; test: Cytotoxicity against human THP1 cells assessed as apoptotic/dead cells after 24 to 48 hrs by annexin V-FITC/7-AAD staining-based flow cytometric analysis; assay type: functional
[18] = tested on: TUR; test: Cytotoxicity against human TUR cells assessed as apoptotic/dead cells after 24 to 48 hrs by annexin V-FITC/7-AAD staining-based flow cytometric analysis; assay type: functional
[19] = tested on: Leukemia cell; test: Cytotoxicity against human primary blast crisis phase of chronic myeloid leukemia cells assessed as apoptotic/dead cells at 25 to 200 nM by CD45-APC-H7/ annexin V-FITC/7-AAD staining-based flow cytometric analysis; assay type: functional; settings: TDE = time-dependent effect
How it was run: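 Cryopreserved primary blast-crisis CML samples, obtained with informed consent and IRB approval, were thawed, cultured and treated with the indicated doses. At 48 h they were stained with CD45-APC-H7, then annexin V-FITC and 7-AAD. Percent annexin V+ blasts by flow cytometry, normalized to the DMSO control.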

[20] = Cytotoxicity against human primary blast crisis phase of chronic myeloid leukemia cells assessed as apoptotic/dead cells at 25 nM measured at 96 hrs by CD45-APC-H7/ annexin V-FITC/7-AAD staining-based flow cytometric analysis relative to control; assay type: functional, Leukemia cell
How it was run: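 Thawed cryopreserved primary blast-crisis CML cells were treated and read at 24, 48 and 96 h time-points. Staining used CD45-APC-H7, annexin V-FITC and 7-AAD. Apoptotic/dead cells were scored by flow cytometry as percent annexin V+ blasts, normalized to the DMSO control.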

[21] = biological target: Tubulin (Homo sapiens) (UniProt P68371+Q9H4B7+P0DPH7+P68366+Q13509+Q71U36+P04350+Q3ZCM7+P07437+P68363+Q9BQE3+Q6PEY2+Q13885+Q9BVA1+Q9BUF5); test: Inhibition of tubulin polymerization in human MV4-11 cells at 50 nM after 2 hrs by immunoblot analysis relative to control; assay type: cell-based
How it was run: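 MV4-11 AML cells were exposed for 2 h to 25, 50 or 100 nM compound. Free tubulin (supernatant) and polymerized tubulin (pellet) were separated and detected by anti-tubulin immunoblot.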

[22] = read-out: LD50 (the source's name)

With `COc1cc(/C(C#N)=C/c2csc3ccccc23)cc(OC)c1OC` the Activity [1] was “Dose-dependent effect” and the CC50 [1] was 180 nM.
`COc1ccc(/C(C#N)=C/c2nc3ccccc3s2)cc1OC` showed a CC50 [1] of 1220 nM.
`COc1cc(OC)cc(/C(C#N)=C/c2cc3ccccc3o2)c1` showed a CC50 [1] of 1170 nM.
With `COc1ccc(/C(C#N)=C/c2cc3ccccc3s2)cc1OC` the CC50 [1] was 6060 nM.
For `COc1cc(/C(C#N)=C/c2cc3ccccc3s2)cc(OC)c1OC`, the CC50 [1] was 18 nM, the CC50 [2] was 120 nM and the Activity [3] was “Dose-dependent effect”. The Activity [4] was “Dose-dependent effect”, the CC50 [4, 22] was 99.5 nM and the Activity [5] was “Dose-dependent effect”. For the same molecule, the CC50 [5, 22] was 151 nM, the CC50 [6] was 156 nM and the Activity [7] was “Dose-dependent effect”. The CC50 [8] was 114 nM, the Activity [9] was “Dose-dependent effect” and the CC50 [10] was 113 nM. For the same molecule, the Activity [11] was “Dose-dependent effect”, the CC50 [12] was 271 nM and the Activity [13] was “Dose-dependent effect”. For the same molecule, the Activity [14] was “Dose-dependent effect”, the CC50 [14, 22] was 83 nM and the CC50 [15] was 79.5 nM. For the same molecule, the Activity [16] was “Dose-dependent effect”, the Activity [17] was “Dose-dependent effect” and the CC50 [17, 22] was 227 nM. For the same molecule, the Activity [18] was “Dose-dependent effect”, the CC50 [18, 22] was 93 nM and the Activity [19] was “tde”. The Activity [20] was greater than 50% and the inhibition [21] was greater than 50%.
